One compound from ChEMBL document CHEMBL4261552, “4-Hydroxy-N-[3,5-bis(trifluoromethyl)phenyl]-1,2,5-thiadiazole-3-carboxamide: a novel inhibitor of the canonical NF-κB cascade” (Medchemcomm, 2017) can be followed below.

Active and inactive are the calls of the source. The calls are words filed in the database; no cut-off is given here.

The target of experiment [1] is T1, Inhibitor of nuclear factor kappa-B kinase subunit beta (Homo sapiens) (UniProt O14920).
T1 sequence (whole entry): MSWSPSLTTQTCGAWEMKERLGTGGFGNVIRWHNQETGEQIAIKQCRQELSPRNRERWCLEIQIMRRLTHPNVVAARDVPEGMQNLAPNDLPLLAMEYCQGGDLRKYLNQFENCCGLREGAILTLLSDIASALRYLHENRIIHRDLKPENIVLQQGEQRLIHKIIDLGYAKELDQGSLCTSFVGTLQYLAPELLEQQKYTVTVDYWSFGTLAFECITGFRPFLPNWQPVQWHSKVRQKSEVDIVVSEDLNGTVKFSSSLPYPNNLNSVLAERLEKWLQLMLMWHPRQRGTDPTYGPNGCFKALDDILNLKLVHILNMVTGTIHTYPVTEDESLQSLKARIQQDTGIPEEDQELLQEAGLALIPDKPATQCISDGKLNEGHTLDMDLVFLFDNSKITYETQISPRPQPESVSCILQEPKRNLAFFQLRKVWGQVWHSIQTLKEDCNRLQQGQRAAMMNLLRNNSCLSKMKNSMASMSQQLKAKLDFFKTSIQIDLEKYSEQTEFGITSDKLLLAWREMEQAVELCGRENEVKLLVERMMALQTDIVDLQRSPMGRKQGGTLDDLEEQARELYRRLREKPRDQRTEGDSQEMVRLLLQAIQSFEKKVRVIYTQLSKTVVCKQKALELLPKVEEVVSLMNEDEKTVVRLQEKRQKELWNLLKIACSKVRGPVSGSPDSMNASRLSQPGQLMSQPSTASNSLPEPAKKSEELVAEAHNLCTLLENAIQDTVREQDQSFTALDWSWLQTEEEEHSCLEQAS
In words: Inhibition of human IKKbeta at 100 uM using ERLLDDRHDSGLDSMKDEE as substrate after 60 mins in presence of ATP by ADP-Glo kinase assay relative to control. In general terms: ADP-Glo first removes unused ATP, then detects ADP through luciferase.

Experiment [2] deals with T1, Inhibitor of nuclear factor kappa-B kinase subunit beta (Homo sapiens). In words: Induction of IKKbeta phosphorylation at S177/181 residues in TNFalpha-stimulated human Jurkat cells at 10 uM preincubated for 60 mins followed by TNFalpha-stimulation for 20 mins by immunoblot analysis. Format: cell-based. The method, boiled down:
(§1)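 Jurkat E6.1 cells in X-VIVO 15 with 10% FBS, passages 5–10, were pretreated 60 min with 10 µM compound (DMSO vehicle), then stimulated 20 min with TNFα 15 ng/mL. Lysates were made with protease and phosphatase inhibitors, 20 µg/lane was run on 12% SDS-PAGE, and IKKα/IKKβ phosphorylation was detected by immunoblot with ECL. Three independent experiments were run.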

Experiment [3] has as its target T2, Inhibitor of nuclear factor kappa-B kinase subunit alpha (Homo sapiens) (UniProt O15111).
T2 sequence (whole entry): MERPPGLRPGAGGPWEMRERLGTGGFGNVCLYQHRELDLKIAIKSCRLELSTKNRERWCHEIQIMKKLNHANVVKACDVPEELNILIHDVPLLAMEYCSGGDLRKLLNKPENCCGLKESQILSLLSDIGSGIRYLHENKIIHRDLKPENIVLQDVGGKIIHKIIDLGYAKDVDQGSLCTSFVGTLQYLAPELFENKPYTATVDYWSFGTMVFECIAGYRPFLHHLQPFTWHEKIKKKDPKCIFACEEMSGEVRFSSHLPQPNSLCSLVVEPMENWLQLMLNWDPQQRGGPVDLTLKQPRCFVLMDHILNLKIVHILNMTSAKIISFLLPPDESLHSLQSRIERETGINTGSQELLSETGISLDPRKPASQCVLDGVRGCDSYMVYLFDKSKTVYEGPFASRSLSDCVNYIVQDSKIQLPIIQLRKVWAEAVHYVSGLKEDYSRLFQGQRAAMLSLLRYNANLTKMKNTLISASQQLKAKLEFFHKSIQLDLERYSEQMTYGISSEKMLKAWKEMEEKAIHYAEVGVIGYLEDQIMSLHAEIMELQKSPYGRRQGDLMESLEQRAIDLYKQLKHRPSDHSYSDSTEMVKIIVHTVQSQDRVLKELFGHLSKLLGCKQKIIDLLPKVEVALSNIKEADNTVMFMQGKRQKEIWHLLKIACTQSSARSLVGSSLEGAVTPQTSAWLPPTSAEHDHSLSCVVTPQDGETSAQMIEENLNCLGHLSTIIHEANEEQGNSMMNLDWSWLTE
In words: Induction of IKKalpha phosphorylation at S176/180 residues in TNFalpha-stimulated human Jurkat cells at 10 uM preincubated for 60 mins followed by TNFalpha-stimulation for 20 mins by immunoblot analysis. Format: cell-based. The method, boiled down: as §1

On to `O=C(Nc1cc(C(F)(F)F)cc(C(F)(F)F)c1)c1cc(Cl)ccc1O` [IMD-0354], for which the inhibition in experiment [1] was 5.43%. Besides, the outcome in experiment [2] and in experiment [3] was Active.

What is called inhibition is the share of the control response that was lost under treatment.
